Arbovirus anti = antivirals against arbovirus infection, primary screen, cell-based, full library, 10K replicate subset | arbovirus infection cell-based antiviral screen | inhibition, % at 10 µM | 0.37% of 200,000 active; in the data active = inhibition above about 30%
b-catenin transl = modulators of beta-catenin nuclear translocation, primary screen, imaging, HeLa cells, immunofluorescence, high-content. nuclear translocation activity, % at 5 µM. 0.3% of 190,000 active. AID 1665, 2009;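 active = nuclear translocation activity above 50% at 5 µM, with a well cell count of 50 or more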;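 note: per-cell ratio of nuclear to cytoplasmic median beta-catenin stain intensity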
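assay system = human HeLa cells, endogenous beta-catenin | times = compound treatment 24 h, 37°C, 5% CO2 | detection = Anti-beta-catenin immunofluorescence on PFA-fixed, Triton-permeabilized cells, DAPI nuclei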
ABCB1 block = ABCB1 efflux pump inhibitors, primary screen, cell-based, multiplex, flow cytometry, ABCG2 counter-screen; inhibition, % at 6.6 µM; CCRF-Adr cells, JC-1 efflux; ATP-dependent translocase ABCB1 (Homo sapiens), P08183; 0.067% of 190,000 active; in the data active = inhibition above about 40%;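 note: higher value means more JC-1 retained so stronger ABCB1 efflux block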
ABCG2 block = ABCG2 efflux pump inhibitors, primary screen, multiplex with ABCB1, IgMXP3 cells, flow cytometry | Broad substrate specificity ATP-binding cassette transporter ABCG2 (Homo sapiens), Q9UNQ0 | JC-1 efflux | inhibition, % at 6.6 µM | 0.1% of 190,000 active;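 active = inhibition above 80%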
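test system = two drug-resistant human cell lines, ABCG2 and ABCB1 | amount = 3 million cells/mL final, two lines in 1:1 ratio | reagent = JC-1 transporter substrate | doses = one concentration, 6.6 µM final | incubation = 10 min at 25 °C | signal = flow cytometric JC-1 green MFI at 530 nm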
MT stabilizer = microtubule stabilizers in HeLa cells, primary screen, imaging, high-content imaging; HeLa tubulin immunostaining HCS, 24 h; share of cells brighter than vehicle mean+2SD; % tubulin-high responders, % at 10 µM; 0.83% of 200,000 active; AID 2205, 2009;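 active = plate Z-score above 3 for both tubulin-high and condensed-nucleus cell shares, with cell loss under 80%, at 10 µM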;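 note: anti alpha tubulin signal scored within the nucleus-defined area of each cell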
Autophagy HCS = autophagy modulators in MEF cells, primary screen, imaging, high-content, MEF GFP-LC3 | MEF GFP-LC3 puncta imaging; test concentration mostly 10 µM | calls only at 10 µM (by protocol) | 0.98% of 190,000 active;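 active = percentage of spot-positive cells more than 3 SD above its plate mean, without a fluorescence outlier flag or 80% toxicity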
Large screens that a line does not name were inactive. Most compounds without a hit are left out; they make up all but 2.1% or so of the library.

N#Cc1ccccc1NC(=O)c1ccccc1OCC(=O)Nc1ccc2c(c1)oc1ccccc12	none (no result: Arbovirus anti, b-catenin transl, ABCB1 block, ABCG2 block)
COc1ccc(C(=O)N(Cc2ccccc2)Cc2cc3cc4c(cc3[nH]c2=O)OCCO4)cc1	MT stabilizer 36
CCOC(=O)Cn1nnnc1C(CC)N(Cc1cccs1)Cc1cc2cc(C)ccc2[nH]c1=O (stereo not given)	none
Cc1[nH]c2ccccc2c1/C=N/Nc1cccc(C(=O)O)c1	none (no result: Arbovirus anti, ABCB1 block, ABCG2 block, MT stabilizer, Autophagy HCS)
CCOc1ccc2nc(-c3ccccc3)[nH]c2c1	b-catenin transl 78, MT stabilizer 42
O=[N+]([O-])c1ccc(N/N=C/c2cn(-c3ccccc3)nc2-c2ccccc2)cc1	Autophagy HCS active (no result: b-catenin transl)
CSc1nsc2nc(=O)c(/C=C3\C(C)=Nc4ccccc43)c(N)n12	Arbovirus anti 31.8
Cc1cccc(CSc2nn3c(=O)c(C)nnc3s2)c1	Arbovirus anti 40
O=C1C(c2ccncc2)=C(O)c2ccccc21	none
COc1ccc(/C=N/Nc2ccc([N+](=O)[O-])cc2S(=O)(=O)N2CCN(C)CC2)cc1	Autophagy HCS active
Cc1cc(NC(=O)c2ccc(S(=O)(=O)N3CCCC3)cc2)nc2c1c(=O)oc1ccccc12	Autophagy HCS active
COc1ccc(C(=O)N2CCC(n3nnc4cc(F)ccc43)CC2)cc1OC	Autophagy HCS active
COc1ccc(NC(=O)CN(c2ccc([N+](=O)[O-])cc2)S(=O)(=O)c2ccccc2)c(OC)c1	none
CCC(C)NC(=O)c1cccc(C)c1 (stereo not given)	none (no result: Arbovirus anti, ABCB1 block, ABCG2 block, MT stabilizer, Autophagy HCS)
CCOC(=O)CN1CC23C=CC(O2)C(C(=O)Nc2ccc4c(c2)OCO4)C3C1=O (stereo not given)	none
O=C(CSc1ncnc2c1oc1ccccc12)c1cccs1	none
COc1cc(NC(=O)c2cccc(Cl)c2)ccc1NC(=O)c1cccs1	Autophagy HCS active
Cc1csc(NC(=O)CN2C(=O)C3CC=CCC3C2=O)n1 (stereo not given)	Arbovirus anti 31.2 (no result: b-catenin transl)
S=c1[nH]c(-c2ccccc2)cn1/N=C/c1cccc2ccccc12	MT stabilizer 18
CCOc1ccc(N2CCc3c(C)nc(SC)nc32)cc1	b-catenin transl 125, MT stabilizer 31
COc1cc(C(=O)OCC(=O)c2cc(C)n(C)c2C)cc(OC)c1OC	b-catenin transl 69
COc1ccc(C2CC(c3ccc4ccccc4c3OC(C)=O)=NN2C(=O)/C=C/c2ccccc2)cc1 (stereo not given)	none
CN1/C(=C/C=C(/C#N)C(N)=O)C(C)(C)c2ccccc21	MT stabilizer 20 (no result: b-catenin transl)
CC(=O)OCCNc1nc(-c2ccccc2)nc2ccccc12	none
O=C(/C=C/c1ccccc1)Nc1sc2c(c1C(=O)O)CCC2	none (no result: Arbovirus anti, ABCB1 block, ABCG2 block, MT stabilizer, Autophagy HCS)
COc1ccccc1NS(=O)(=O)c1cc([N+](=O)[O-])ccc1N/N=C/c1sc(N2CCOCC2)nc1-c1ccccc1	Autophagy HCS active
COc1cc(C)nc(N(Cc2ccccc2)S(=O)(=O)c2ccc(C)cc2)n1	none (no result: Arbovirus anti, ABCB1 block, ABCG2 block, MT stabilizer, Autophagy HCS)
Cc1[nH]c2ccccc2c1/C=N/NC(N)=S	none (no result: Arbovirus anti, ABCB1 block, ABCG2 block, MT stabilizer, Autophagy HCS)
Nc1c(C(=O)NCc2ccc(F)cc2)c2nc3ccccc3nc2n1CCCN1CCOCC1	none (no result: b-catenin transl)
Cc1ccccc1NC(=O)C1CCN(S(=O)(=O)c2cccs2)CC1	none
O=C(CSc1nnc(-c2ccccc2O)o1)Oc1ccc(OCc2ccccc2)cc1	Autophagy HCS active
O=C(NCC(c1cccs1)N1CCOCC1)c1ccccc1NS(=O)(=O)c1ccc(Br)cc1 (stereo not given)	none
Cc1ccc(C)c(NS(=O)(=O)c2ccc(NC(=O)c3ccco3)cc2)c1	none
Cc1ccc(CSc2nn3c(=O)c(C)nnc3s2)cc1	none
Cc1ccc2oc(=O)c3cc(C(=O)N4CCN(C(=O)c5ccco5)CC4)sc3c2c1	none
COc1cc(C(=O)Nc2ccccc2C2COC(=O)C2=N)cc(OC)c1OC (stereo not given)	Autophagy HCS active
CO/N=C/CC(=O)Nc1ccc(F)cc1F	none
COC(=O)c1sc2ccccc2c1-n1cccc1C(=O)C(=O)Nc1ccc(OC)cc1	MT stabilizer 22 (no result: b-catenin transl)
COc1ccc(-c2nc(-c3ccccc3)nc(N3CCN(C)CC3)c2C#N)cc1	none (no result: b-catenin transl)
Nc1c(C(=O)NCc2ccccc2)c2nc3ccccc3nc2n1CCCN1CCOCC1	Autophagy HCS active
CCc1nn2cc(C(=O)c3cc(C)ccc3O)cnc2c1-c1ccc(F)cc1	none
COc1cccc(/C=N/N2C(=O)CSC2=S)c1O	none
COc1ccc(-c2oc3ncnc(NCCCN4CCOCC4)c3c2-c2ccc(OC)cc2)cc1	none
CCCOc1ccccc1C1CC(=O)NC2=C1C(=O)CCC2 (stereo not given)	b-catenin transl 97
COc1ccc(S(=O)(=O)Nc2ccccc2-c2nnn(CC(=O)Nc3ccccc3OC)n2)cc1	MT stabilizer 14
O=C1c2ccccc2NC(c2ccccc2)N1Cc1ccco1 (stereo not given)	none
Clc1cc(Br)ccc1OCCOCCN1CCOCC1	b-catenin transl 112
COc1cccc(C(=O)NC2CCN(C(=O)N3CCCCC3)CC2)c1	none
COc1cccc(CN2CCN(Cc3nc(-c4cccs4)oc3C)CC2CCO)c1 (stereo not given)	none
CCc1nnc(NC(=O)CSc2nnc(-c3ccco3)n2C)s1	none
CCOCCn1c(SCC(=O)OCc2ccccc2)nc2c1c(=O)[nH]c(=O)n2C	none (no result: ABCB1 block, ABCG2 block, MT stabilizer, Autophagy HCS)
CCC12CN3CC(CC)(CN(C1)C3c1c(O)ccc3ccccc13)C2=O (stereo not given)	Autophagy HCS active (no result: b-catenin transl)
COc1ccc2[nH]c3c(N4CCN(Cc5ccc6c(c5)OCO6)CC4)ncnc3c2c1	MT stabilizer 21
COc1ccccc1C1CC(c2ccc(Br)cc2)=NN1C(=O)c1cccnc1 (stereo not given)	b-catenin transl 83, MT stabilizer 15
COc1ccc(C2C(C#N)=C(N)N3C(=C2C#N)Sc2ccccc23)cc1 (stereo not given)	Autophagy HCS active
N=C(N)n1c(N)nc2ccccc2c1=O	none (no result: Arbovirus anti, ABCB1 block, ABCG2 block, MT stabilizer, Autophagy HCS)
COc1ccc2ccccc2c1/C=N/N1C(=O)CSC1=S	Arbovirus anti 32
CCc1nn2cc(C(=O)c3ccccc3O)cnc2c1-c1ccc(F)cc1	Arbovirus anti 41
CC(=O)Nc1ccc(S(=O)(=O)N2c3ccccc3C(C)=CC2(C)C)cc1	b-catenin transl 81, MT stabilizer 8.6, Autophagy HCS active
N#C/C(=C\c1cn[nH]c1-c1ccc(Cl)cc1)C(=O)NC1CC1	none
COc1cccc(C2c3c(C)nn(-c4ccc([N+](=O)[O-])cc4)c3N=C3C(=O)Nc4ccccc4N32)c1 (stereo not given)	Autophagy HCS active
